These results are taken from article PMC3350218 (Journal of Medicinal Chemistry, 2012).

The test system of data set [1] is P. falciparum. Kind of data set: Antiplasmodial activity as quoted in text. In kind it is cell-based, Plasmodium falciparum. The settings on record: for EC50: Plasmodium falciparum, read-out: antiplasmodial activity EC50; for improvement in potency: on 8,8-dimethyl substitution (33 vs 32; 35 vs 31); for loss/decrease of potency: relative to parent compound (17: 8-methyl; 32: lactam vs 31). The procedure, abridged: (§1)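 P. falciparum was grown in O+ erythrocytes and tested in serum-free medium with 0.5% Albumax II. Test compound ran as a 12-point half-log series, top final 10 μM, at 0.3% parasitemia and 2.5% hematocrit, 72 h, 37 °C, low-oxygen gas. Saponin/Triton lysis buffer with SYBR Green was added (24 h, 25 °C), then fluorescence read at 485/530 nm. […] EC50 came from logistic fit, with at least duplicate plates.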

Data set [2] concerns Caco-2. Kind of data set: Caco-2 permeability assay. It counts as in vitro ADME. The settings on record: for Caco-2 A–B: apical to basolateral; for Caco-2 B–A: basolateral to apical. (Passage across Caco-2 layers is used to estimate intestinal permeability.)
Data set [3] relates to P. falciparum strain W2. Kind of data set: Antiplasmodial proliferation inhibition assay, 384-well, SYBR Green. It counts as cell-based, Plasmodium falciparum. The procedure, abridged: as §1
For data set [4], the system named is Plasmodium berghei. Kind of data set: Plasmodium berghei mouse survival model. The conditions noted are these: for survival (average lifespan after infection): untreated control 6–7 days. In kind it is in vivo, Plasmodium berghei (NMRI mice). The procedure, abridged:
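Female NMRI mice (20–22 g), three per group, were infected IV on day 0 with 2 × 10^7 P. berghei GFP ANKA-parasitised erythrocytes. Test compound in 75% PEG300/25% D5W was given orally at 10 mL/kg, either once at 24 h or daily at 24, 48 and 72 h. Parasitemia was measured by flow cytometry at 72 h or 96 h, as % reduction versus untreated controls. Survival was followed to day 30, and cure meant parasite-free survival to day 30.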

In data set [5] the test system is P. falciparum strain 3D7. In words: Antiplasmodial proliferation inhibition assay, 384-well, SYBR Green. The conditions noted are these: Plasmodium falciparum, 3D7, read-out: P. falciparum strain EC50 3D7. In kind it is cell-based. The procedure, abridged: as §1
Data set [6] can be described thus: Metabolic stability in mouse liver microsomes. In kind it is in vitro ADME. The settings on record: Table 2.
A short description of data set [7]: PAMPA assay. In kind it is in vitro ADME. The settings on record: Table 3. In general terms: PAMPA measures passive passage across an artificial lipid membrane.
A short description of data set [8]: Caco-2 permeability assay. The conditions noted are these: human, Caco-2. It counts as in vitro ADME.
The nature of data set [9]: In vivo pharmacokinetics in mice. The conditions noted are these: mouse, plasma.
Data set [10] in a line: Rat snapshot PK. It counts as in vivo.
A short description of data set [11]: Rat full PK / dose escalation PK. In kind it is in vivo. The conditions noted are these: rat PO, 30 mg/kg vs 10 mg/kg.
The mark [12] stands for this setting: read-out: P. falciparum strain EC50 W2, Table 1, means of two experiments, 72 h incubation.
[13] abbreviates: Wistar, rat, plasma, po, 20 mg/kg.

Read-outs that look alike come from different tables or passages of the source. Bounds are passed on as bounds.

In the case of `Cc1ccc(Nc2c(-c3ccc(F)cc3)nc3n2CCNC3)cc1` [Compound 31, 2-(4-Fluorophenyl)-N-(p-tolyl)-5,6,7,8-tetrahydroimidazo[1,2-a]pyrazin-3-amine], in data set [1], the EC50 lay in the range of 160 to 400 nM. In [2], the “Caco-2 A–B” value was 8.2 cm/s ×10^6 and the “Caco-2 B–A” value is 2.36 cm/s ×10^6.

Turning to “(R)-2-Amino-1-(3-(4-chloro-3-fluorophenylamino)-2-(4-fluorophenyl)-8-isopropyl-5,6-dihydroimidazo[1,2-a]pyrazin-7(8H)-yl)ethanone [Compound 20]”, the EC50 in data set [3] (setting [12]) stood at 202 ± 38 nM.

As for `CC1(C)c2nc(-c3ccc(F)cc3)c(Nc3ccc(F)c(F)c3)n2CCN1C(=O)CN` [Compound 24, 2-Amino-1-(3-((3,4-difluorophenyl)amino)-2-(4-fluorophenyl)-8,8-dimethyl-5,6-dihydroimidazo[1,2-a]pyrazin-7(8H)-yl)ethanone], in [2], the “Caco-2 A–B” value was 0.61 cm/s ×10^6 and the “Caco-2 B–A” value worked out at 1.3 cm/s ×10^6. Besides, in data set [4] (1 × 30 mg/kg oral, 30 mg/kg), the “activity (average parasitemia reduction)” value is given as more than 99%.

Take `CC1(C)NC(=O)Cn2c1nc(-c1ccc(F)cc1)c2Nc1ccc(Cl)c(F)c1` [Compound 34, 3-(4-Chloro-3-fluorophenylamino)-2-(4-fluorophenyl)-8,8-dimethyl-7,8-dihydro imidazo[1,2-a]pyrazin-6(5H)-one]: the concentration for a half-maximal effect (EC50) in data set [5] is 36 ± 2 nM. The EC50 in [3] (Plasmodium falciparum, W2, read-out: P. falciparum strain EC50 W2) was 65 ± 3 nM. For the same molecule, the “mouse microsome hepatic extraction ratio” value in data set [6] was 0.61. Also, the “PAMPA, measured as percentage absorbed” value in [7] is 97.1%. In data set [8], this molecule came in with an apparent permeability from apical to basolateral (Papp A→B) of 3.22 ×10⁻⁶ cm/s and a Papp B→A of 3.35 ×10⁻⁶ cm/s. In addition, in [9] (male, Balb/c, iv, 5 mg/kg), the AUC(0-t) was 16.5 µM·h, the Vd was 2.7 L/kg, the clearance was 12.5 mL/min/kg and the half-life was 2.8 h. In addition, the bioavailability in data set [9] (male, Balb/c, oral, 20 mg/kg) was determined as 77%. Moreover, in data set [9] (male, Balb/c, po, 20 mg/kg), the AUC(0-t) stood at 50.6 µM·h, the Cmax turned out to be 3650 nM, the Tmax is 1 h and the half-life is 2.71 h. The “AUC(0–5 h)/dose” value in data set [10] (PO, Wistar rat) is reported as 5.07 (min·μg/mL)/(mg/kg). Also, in [10] (setting [13]), the exposure AUC(0-t) is 2.1 µM·h and the peak level (Cmax) was 504 nM. Moreover, in data set [4] (1 × 30 mg/kg oral), the “activity (average parasitemia reduction)” value is reported as 47.0% and the “survival (average lifespan after infection)” value (from here on “survival”) was 6.3 days. Moreover, in [4] (1 × 100 mg/kg oral), the “activity (average parasitemia reduction)” value was determined as 97.0% and the “survival” value was 6.7 days. For the same molecule, in [4] (3 × 30 mg/kg oral), the “activity (average parasitemia reduction)” value was found to be 66.0% and the “survival” value worked out at 7.0 days.

For “(S)-2-Amino-1-(3-(4-chloro-3-fluorophenylamino)-2-(4-fluorophenyl)-8-isopropyl-5,6-dihydroimidazo[1,2-a]pyrazin-7(8H)-yl)ethanone [Compound 19]”, the EC50 in data set [3] (setting [12]) was 470 ± 130 nM.

Regarding `CC(C)(N)C(=O)N1CCn2c(nc(-c3ccc(F)cc3)c2Nc2ccc(F)cc2)C1(C)C` [Compound 28, 2-Amino-1-(2-(4-fluorophenyl)-3-(4-fluorophenylamino)-8,8-dimethyl-5,6-dihydroimidazo[1,2-a]pyrazin-7(8H)-yl)-2-methylpropan-1-one], in data set [2], the “Caco-2 A–B” value is listed as 1.2 cm/s ×10^6 and the “Caco-2 B–A” value is recorded as 0.97 cm/s ×10^6.

In data set [8], `CC(C)(N)C(=O)N1CCn2c(nc(-c3ccc(F)cc3)c2Nc2ccc(F)cc2)C1` [Compound 27, 2-Amino-1-(2-(4-fluorophenyl)-3-((4-fluorophenyl)amino)-5,6-dihydroimidazo[1,2-a]pyrazin-7(8H)-yl)-2-methylpropan-1-one] returned a Papp A→B of 3.05 ×10⁻⁶ cm/s and a Papp B→A of 8.38 ×10⁻⁶ cm/s.

Turning to `Cc1ccc(Nc2c(-c3ccc(F)cc3)nc3n2CC(=O)NC3(C)C)cc1` [Compound 33, 2-(4-Fluorophenyl)-8,8-dimethyl-3-(p-tolylamino)-7,8-dihydroimidazo[1,2-a]pyrazin-6(5H)-one], the improvement in potency in data set [1] is listed as 7 fold.

Take “2-Amino-1-(3-(4-chloro-3-fluorophenylamino)-2-(4-fluorophenyl)-8,8-dimethyl-5,6-dihydroimidazo[1,2-a]pyrazin-7(8H)-yl)ethanone [Compound 21]”: in data set [3] (setting [12]), the concentration for a half-maximal effect (EC50) came to 24 ± 1 nM.

Take `Cc1ccc(Nc2c(-c3ccc(F)cc3)nc3n2CCN(C(=O)C(C)(C)N)C3(C)C)cc1` [Compound 29, 2-Amino-1-(2-(4-fluorophenyl)-8,8-dimethyl-3-(p-tolylamino)-5,6-dihydroimidazo[1,2-a]pyrazin-7(8H)-yl)-2-methylpropan-1-one]: in data set [2], the “Caco-2 A–B” value is on record as 3.5 cm/s ×10^6 and the “Caco-2 B–A” value was 2.37 cm/s ×10^6. Besides, the “in vivo exposure in rat” value in data set [10] (oral, rat snapshot PK) was “did not exhibit any in vivo exposure”. In addition, the “activity (average parasitemia reduction)” value in data set [4] (1 × 30 mg/kg oral, 30 mg/kg) is on record as more than 99%. Further, the “survival” value in data set [4] (3 × 30 mg/kg oral) worked out at 18.0 days.

Take `Cc1ccc(Nc2c(-c3ccc(F)cc3)nc3n2CC(=O)NC3)cc1` [Compound 32, 2-(4-Fluorophenyl)-3-(p-tolylamino)-7,8-dihydroimidazo[1,2-a]pyrazin-6(5H)-one]: in [1], the loss/decrease of potency is recorded as approximately 7 fold. Also, in data set [2], the “Caco-2 A–B” value is on record as 15 cm/s ×10^6 and the “Caco-2 B–A” value is listed as 14.37 cm/s ×10^6.

Take `CC1(C)c2nc(-c3ccc(F)cc3)c(Nc3ccc(F)cc3)n2CCN1C(=O)CN` [Compound 22, 2-Amino-1-(2-(4-fluorophenyl)-3-(4-fluorophenylamino)-8,8-dimethyl-5,6-dihydroimidazo[1,2-a]pyrazin-7(8H)-yl)ethanone]: in data set [2], the “Caco-2 A–B” value amounted to 1.26 cm/s ×10^6 and the “Caco-2 B–A” value was 2.99 cm/s ×10^6. Besides, in data set [9] (oral, 2 mg/kg), the Cmax is approximately 75 nM. In addition, in data set [11], the “increase in AUC” value is 7 fold and the increase in bioavailability is recorded as 2 fold. Also, the “activity (average parasitemia reduction)” value in [4] (1 × 30 mg/kg oral, 30 mg/kg) is recorded as more than 99%. Further, the “efficacy of substituted vs unsubstituted piperazine core (ED99)” value in data set [4] (compound 22 vs compound 1) is on record as approximately 10 fold.

Regarding “(R)-2-Amino-1-(3-(4-chloro-3-fluorophenylamino)-2-(4-fluorophenyl)-8-methyl-5,6-dihydroimidazo[1,2-a]pyrazin-7(8H)-yl)ethanone [Compound 18]”, the EC50 in [3] (setting [12]) was 29 ± 3 nM.

As to `Cc1ccc(Nc2c(-c3ccc(F)cc3)nc3n2CCNC3(C)C)cc1` [Compound 35, 2-(4-Fluorophenyl)-8,8-dimethyl-N-p-tolyl-5,6,7,8-tetrahydroimidazo[1,2-a]pyrazin-3-amine], in [1], the EC50 is approximately 10 nM and the improvement in potency was approximately 10 fold. Besides, in data set [2], the “Caco-2 A–B” value is recorded as 15.56 cm/s ×10^6 and the “Caco-2 B–A” value was 6.96 cm/s ×10^6.

On to `NCC(=O)N1CCn2c(nc(-c3ccc(F)cc3)c2Nc2ccc(F)cc2)C1` [Compound 15], for which, in data set [8], the Papp A→B came to 0.7 ×10⁻⁶ cm/s and the Papp B→A was 2.55 ×10⁻⁶ cm/s.

Take “(S)-2-Amino-1-(3-(4-chloro-3-fluorophenylamino)-2-(4-fluorophenyl)-8-methyl-5,6-dihydroimidazo[1,2-a]pyrazin-7(8H)-yl)ethanone [Compound 17]”: in data set [3] (setting [12]), the 50% effective concentration (EC50) was 24 ± 1 nM. For the same molecule, the loss/decrease of potency in data set [1] was determined as 10 fold.

Usually EC50 stands for the concentration that produces a half-maximal response. What is called Papp A→B is how fast a substance crosses the layer from the apical side. A lower Papp A→B goes with slow passage. The term Papp B→A denotes how fast a substance crosses the layer from the basolateral side. The term AUC(0-t) denotes exposure summed from dosing to a finite time, without extrapolation to infinity. Read a high AUC(0-t) as high exposure. As usually defined, the Vd is a proportionality between amount in the body and measured concentration, not a real space. Low readings indicate little distribution into tissue, high ones wide distribution into tissue. The term clearance denotes a measure of how efficiently the substance is removed, as volume per time. As a reminder, the half-life is the time in which the quantity being followed falls by half. Low values mean rapid decline, high ones slow decline. Usually bioavailability stands for dose-corrected exposure relative to a reference, in per cent. The low end stands for poor availability, the high end for good availability. In general, Cmax refers to the maximum level reached in the sampled fluid or tissue. Broadly, the Tmax is the time at which the peak concentration occurs.
